In ChEMBL document CHEMBL1155453, “Spirotetrahydro beta-carbolines (spiroindolones): a new class of potent and orally efficacious compounds for the treatment of malaria” (J Med Chem, 2010):
In brackets after ≈: the same amount, converted by molar mass.

Tests used:
[1] = Clearance in mouse at 5 mg/kg, iv; assay type: ADME, organism-based; design: dose 5 mg/kg, route intravenous; settings: in vivo
Plasmodium falciparum [2] = test: Antimalarial activity against drug-sensitive Plasmodium falciparum NF54 infected in human erythrocytes after 48 hrs by [3H]hypoxanthine assay; assay type: functional, organism-based
Cytochrome P450 2C9 = Cytochrome P450 2C9 (Homo sapiens, UniProt P11712); test: Inhibition of CYP2C9 in human liver microsome by LC-MS/MS analysis; assay type: ADME, microsomes
Cytochrome P450 3A4 = Cytochrome P450 3A4 (Homo sapiens, UniProt P08684); test: Inhibition of CYP3A4 in human liver microsome by LC-MS/MS analysis; assay type: ADME, microsomes
Cytochrome P450 2D6 = Cytochrome P450 2D6 (Homo sapiens, UniProt P10635); test: Inhibition of CYP2D6 in human liver microsome by LC-MS/MS analysis; assay type: ADME, microsomes
[3] = Cmax in mouse at 25 mg/kg, po; assay type: ADME, organism-based; design: dose 25 mg/kg, route oral; settings: in vivo
How it was run: (§1)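 Mouse pharmacokinetics. Plasma drug concentration was followed over time. Derived values: Cmax, Tmax, AUC extrapolated to infinity, terminal half-life, and oral bioavailability (F) from the oral and iv exposures.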

[4] = Tmax in mouse at 25 mg/kg, po; assay type: ADME, organism-based; design: dose 25 mg/kg, route oral; settings: in vivo; how it was run: as §1
[5] = AUC (infinity) in mouse at 25 mg/kg, po; assay type: ADME, organism-based; design: time infinity, dose 25 mg/kg, route oral; settings: plasma; how it was run: as §1
[6] = Half life in mouse at 25 mg/kg, po; assay type: ADME, organism-based; design: dose 25 mg/kg, route oral; settings: in vivo; how it was run: as §1
Mus musculus = test: Oral bioavailability in mouse at 25 mg/kg; assay type: ADME, organism-based; settings: in vivo; how it was run: as §1
Plasmodium berghei [7] = test: Antimalarial activity against Plasmodium berghei ANKA infected in NMRI mice (Mus musculus) assessed as host survival time at 30 mg/kg, perorally administered as single dose (reference value: 6 to 7 days); assay type: functional; settings: route oral
Plasmodium berghei [8] = test: Antimalarial activity against Plasmodium berghei ANKA infected in NMRI mice (Mus musculus) assessed as host survival time at 100 mg/kg, perorally administered as single dose (reference value: 6 to 7 days); assay type: functional; settings: route oral
Plasmodium berghei [9] = test: Antimalarial activity against Plasmodium berghei ANKA infected in NMRI mice (Mus musculus) assessed as host survival time at 10 mg/kg, perorally administered once daily for 3 days (reference value: 6 to 7 days); assay type: functional; settings: route oral
Plasmodium berghei [10] = test: Antimalarial activity against Plasmodium berghei ANKA infected in NMRI mice (Mus musculus) assessed as host survival time at 30 mg/kg, perorally administered once daily for 3 days (reference value: 6 to 7 days); assay type: functional; settings: route oral
[11] = Solubility at pH 6.8; assay type: physicochemical; settings: buffer
[12] = Lipophilicity, log P of the compound; assay type: physicochemical; settings: octanol/water
[13] = target: Voltage-gated inwardly rectifying potassium channel KCNH2 (Homo sapiens, UniProt Q12809); test: Binding affinity to human ERG
[14] = Clearance in mouse at 5 mg/kg, iv; settings: in vivo
[15] = Half life in mouse at 5 mg/kg, iv; settings: in vivo
[16] = Volume of distribution at steady state in mouse at 5 mg/kg, iv; settings: in vivo, read-out: Vdss
Plasmodium falciparum [17] = test: Antimalarial activity against chloroquine-resistant Plasmodium falciparum K1 infected in human erythrocytes after 48 hrs by [3H]hypoxanthine assay; assay type: functional, organism-based
Plasmodium berghei [18] = test: Antimalarial activity against Plasmodium berghei ANKA infected in NMRI mice (Mus musculus) assessed as reduction in parasitaemia at 30 mg/kg, perorally administered as single dose; assay type: functional; design: scale not given: the % may be the effect or the level left; settings: route oral
How it was run: (§2)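 P. berghei-infected mice, 5 per group, given compound orally in 10% ethanol, 30% PEG400, 6% vitamin E TPGS, as a single dose or daily for three days. Parasitemia is measured on day three and reported as percent reduction (activity).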

Plasmodium berghei [19] = test: Antimalarial activity against Plasmodium berghei ANKA infected in NMRI mice (Mus musculus) assessed as reduction in parasitaemia at 100 mg/kg, perorally administered as single dose; assay type: functional; design: scale not given: the % may be the effect or the level left; settings: route oral; how it was run: as §2
Plasmodium berghei [20] = test: Antimalarial activity against Plasmodium berghei ANKA infected in NMRI mice (Mus musculus) assessed as reduction in parasitaemia at 10 mg/kg, perorally administered once daily for 3 days; assay type: functional; design: scale not given: the % may be the effect or the level left; settings: route oral; how it was run: as §2
Plasmodium berghei [21] = test: Antimalarial activity against Plasmodium berghei ANKA infected in NMRI mice (Mus musculus) assessed as reduction in parasitaemia at 30 mg/kg, perorally administered once daily for 3 days; assay type: functional; design: scale not given: the % may be the effect or the level left; settings: route oral; how it was run: as §2

Chain of Cytochrome P450 2D6 (P10635 whole entry): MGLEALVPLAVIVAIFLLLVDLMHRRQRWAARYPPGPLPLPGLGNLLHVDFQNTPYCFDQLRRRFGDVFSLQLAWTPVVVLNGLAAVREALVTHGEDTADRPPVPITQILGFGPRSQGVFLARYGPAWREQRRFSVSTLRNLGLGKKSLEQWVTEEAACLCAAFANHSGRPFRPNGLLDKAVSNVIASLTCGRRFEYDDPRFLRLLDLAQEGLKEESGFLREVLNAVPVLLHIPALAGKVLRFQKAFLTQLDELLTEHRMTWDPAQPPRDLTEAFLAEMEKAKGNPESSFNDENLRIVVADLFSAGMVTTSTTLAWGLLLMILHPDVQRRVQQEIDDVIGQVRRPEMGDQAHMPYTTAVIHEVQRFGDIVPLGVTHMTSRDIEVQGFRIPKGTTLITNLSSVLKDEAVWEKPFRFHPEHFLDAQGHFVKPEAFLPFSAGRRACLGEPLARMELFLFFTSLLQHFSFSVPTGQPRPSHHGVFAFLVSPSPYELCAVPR
Chain of Cytochrome P450 3A4 (P08684 whole entry): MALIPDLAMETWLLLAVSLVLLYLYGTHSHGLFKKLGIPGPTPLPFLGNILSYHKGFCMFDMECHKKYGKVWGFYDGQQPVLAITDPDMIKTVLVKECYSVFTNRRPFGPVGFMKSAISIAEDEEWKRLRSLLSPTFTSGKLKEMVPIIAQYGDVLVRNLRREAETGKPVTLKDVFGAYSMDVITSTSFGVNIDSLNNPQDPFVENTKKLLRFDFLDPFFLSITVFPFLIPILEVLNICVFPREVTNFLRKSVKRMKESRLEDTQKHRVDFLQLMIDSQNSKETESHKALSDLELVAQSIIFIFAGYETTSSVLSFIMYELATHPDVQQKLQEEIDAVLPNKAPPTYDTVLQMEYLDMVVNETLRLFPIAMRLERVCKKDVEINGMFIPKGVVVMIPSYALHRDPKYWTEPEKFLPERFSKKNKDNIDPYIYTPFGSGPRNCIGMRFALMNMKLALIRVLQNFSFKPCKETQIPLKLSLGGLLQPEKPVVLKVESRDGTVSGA
Chain of Cytochrome P450 2C9 (P11712 whole entry): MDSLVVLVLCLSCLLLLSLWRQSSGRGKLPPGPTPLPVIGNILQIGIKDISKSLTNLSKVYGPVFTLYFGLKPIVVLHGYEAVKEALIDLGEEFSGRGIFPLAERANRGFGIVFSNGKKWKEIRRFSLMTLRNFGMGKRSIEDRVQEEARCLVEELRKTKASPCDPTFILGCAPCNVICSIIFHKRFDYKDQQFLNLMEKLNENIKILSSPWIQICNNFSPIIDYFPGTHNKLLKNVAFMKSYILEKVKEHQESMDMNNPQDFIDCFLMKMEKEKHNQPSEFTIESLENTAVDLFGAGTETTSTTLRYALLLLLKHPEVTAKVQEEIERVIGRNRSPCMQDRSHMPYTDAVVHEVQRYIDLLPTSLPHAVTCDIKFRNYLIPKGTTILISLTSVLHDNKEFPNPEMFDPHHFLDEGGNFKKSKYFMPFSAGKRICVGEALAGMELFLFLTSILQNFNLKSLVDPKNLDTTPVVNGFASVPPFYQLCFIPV
Chain of Voltage-gated inwardly rectifying potassium channel KCNH2 (Q12809 whole entry): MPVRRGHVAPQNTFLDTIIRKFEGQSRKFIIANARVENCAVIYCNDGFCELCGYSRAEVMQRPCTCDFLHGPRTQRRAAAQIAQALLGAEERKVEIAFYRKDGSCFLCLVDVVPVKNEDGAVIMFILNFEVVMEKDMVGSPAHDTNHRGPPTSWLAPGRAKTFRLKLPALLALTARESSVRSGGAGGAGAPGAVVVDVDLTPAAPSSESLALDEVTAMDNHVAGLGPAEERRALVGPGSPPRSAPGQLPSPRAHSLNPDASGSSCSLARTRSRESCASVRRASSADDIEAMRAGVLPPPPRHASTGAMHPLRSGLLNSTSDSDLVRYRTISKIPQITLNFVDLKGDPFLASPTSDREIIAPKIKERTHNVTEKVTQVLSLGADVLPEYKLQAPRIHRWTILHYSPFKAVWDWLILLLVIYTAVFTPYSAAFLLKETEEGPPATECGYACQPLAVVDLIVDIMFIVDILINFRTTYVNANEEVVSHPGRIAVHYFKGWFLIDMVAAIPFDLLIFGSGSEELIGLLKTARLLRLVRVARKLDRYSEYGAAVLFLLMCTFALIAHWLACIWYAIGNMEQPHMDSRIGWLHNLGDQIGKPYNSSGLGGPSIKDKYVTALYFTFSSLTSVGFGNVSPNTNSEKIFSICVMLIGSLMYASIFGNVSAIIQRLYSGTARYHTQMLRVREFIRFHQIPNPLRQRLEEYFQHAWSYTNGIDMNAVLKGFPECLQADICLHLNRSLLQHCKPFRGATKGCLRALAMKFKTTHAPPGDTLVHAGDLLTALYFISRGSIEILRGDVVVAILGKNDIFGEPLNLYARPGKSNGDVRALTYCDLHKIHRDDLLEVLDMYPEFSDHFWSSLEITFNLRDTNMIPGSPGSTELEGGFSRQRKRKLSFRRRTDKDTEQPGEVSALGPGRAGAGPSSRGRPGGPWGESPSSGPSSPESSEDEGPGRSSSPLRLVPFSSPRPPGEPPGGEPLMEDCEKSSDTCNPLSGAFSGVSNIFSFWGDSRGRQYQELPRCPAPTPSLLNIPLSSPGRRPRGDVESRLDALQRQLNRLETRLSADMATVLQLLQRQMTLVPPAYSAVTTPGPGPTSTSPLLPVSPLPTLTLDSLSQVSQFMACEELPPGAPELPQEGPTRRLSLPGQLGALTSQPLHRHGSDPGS

`C[C@@H]1Cc2c([nH]c3cc(Cl)c(F)cc23)[C@]2(N1)C(=O)Nc1ccc(Cl)cc12` showed a clearance [1] of 2.58 mL/min/kg, an IC50 (Plasmodium falciparum [2]) of 77 nM and an IC50 (Cytochrome P450 2C9) greater than 10000 nM. For the same compound, the IC50 (Cytochrome P450 3A4) was “Not Active” and the IC50 (Cytochrome P450 2D6) was “Not Active”.

For `C[C@H]1Cc2c([nH]c3cc(F)c(F)cc23)[C@@]2(N1)C(=O)Nc1ccc(Cl)cc12`, the Cmax [3] was 8.32 µM, the Tmax [4] was 2 h and the AUC(0-inf) [5] was 71.4 µM·h. The half-life [6] was 3.18 h, the F (Mus musculus) was 53% and the clearance [1] was 8.53 mL/min/kg. The Survival (Plasmodium berghei [7]) was 12 days, the Survival (Plasmodium berghei [8]) was 13 days and the Survival (Plasmodium berghei [9]) was 17.2 days. It also gave a Survival (Plasmodium berghei [10]) of 29.4 days, an IC50 (Plasmodium falciparum [2]) of 0.2 nM and a solubility [11] of 170 µg/mL (≈ 455 µM). The logP [12] was 4, the IC50 [13] was greater than 30000 nM and the IC50 (Cytochrome P450 2C9) was 7350 nM. The IC50 (Cytochrome P450 3A4) was “Not Active”, the IC50 (Cytochrome P450 2D6) was “Not Active” and the clearance [14] was 8.53 mL/min/kg. It also gave a half-life [15] of 2.94 h and a Vd [16] of 1.6 L/kg.

In the case of `C[C@@H]1Cc2c([nH]c3ccc(F)cc23)[C@]2(N1)C(=O)Nc1ccc(Cl)cc12`, the IC50 (Plasmodium falciparum [2]) is reported as 182 nM, the IC50 (Cytochrome P450 2C9) is reported as greater than 10000 nM and the IC50 (Cytochrome P450 3A4) is reported as “Not Active”. For the same compound, the IC50 (Cytochrome P450 2D6) was “Not Active”.

Work on `C[C@H]1CCc2c([nH]c3ccccc23)[C@@]2(N1)C(=O)Nc1ccc(Br)cc12` yielded a solubility [11] of 79 µg/mL (≈ 199 µM) and a logP [12] of 3.9.

For `C[C@@H]1CCc2c([nH]c3ccccc23)[C@]2(N1)C(=O)Nc1ccc(Br)cc12`, the IC50 (Plasmodium falciparum [2]) was greater than 5000 nM.

With `CC1CCc2c([nH]c3ccccc23)C2(N1)C(=O)Nc1ccc(Cl)cc12` (stereo not given) the IC50 (Plasmodium falciparum [2]) was 84 nM.

`O=C1Nc2ccc(Cl)cc2C12NCCCCc1c2[nH]c2ccccc12` (stereo not given) gave an IC50 (Plasmodium falciparum [2]) greater than 5000 nM and an IC50 (Plasmodium falciparum [17]) greater than 5000 nM.

Work on `O=C1Nc2ccc(Cl)cc2C12NCCc1c2[nH]c2ccccc12` (stereo not given) yielded an IC50 (Plasmodium falciparum [2]) of 126 nM and an IC50 (Plasmodium falciparum [17]) of 104 nM.

With `CC1(C)Cc2c([nH]c3ccccc23)C2(N1)C(=O)Nc1ccc(Cl)cc12` (stereo not given) the IC50 (Plasmodium falciparum [2]) was 857 nM and the IC50 (Plasmodium falciparum [17]) was 819 nM.

With `C[C@H]1Cc2c([nH]c3ccc(F)cc23)[C@@]2(N1)C(=O)Nc1ccc(Cl)cc12` the clearance [1] was 24 mL/min/kg, the IC50 (Plasmodium falciparum [2]) was 3 nM and the solubility [11] was 140 µg/mL (≈ 393 µM). The logP [12] was 3.6, the IC50 (Cytochrome P450 2C9) was 1720 nM and the IC50 (Cytochrome P450 3A4) was “Not Active”. For the same compound, the IC50 (Cytochrome P450 2D6) was “Not Active”.

In the case of `C[C@@H]1Cc2c([nH]c3cc(Cl)ccc23)[C@]2(N1)C(=O)Nc1ccc(Cl)cc12`, the IC50 (Plasmodium falciparum [2]) is reported as 116 nM, the IC50 (Cytochrome P450 2C9) is reported as greater than 10000 nM and the IC50 (Cytochrome P450 3A4) is reported as “Not Active”. The IC50 (Cytochrome P450 2D6) was “Not Active”.

For `O=C1Nc2ccc(Cl)cc2C12NCCCc1c2[nH]c2ccccc12` (stereo not given), the IC50 (Plasmodium falciparum [2]) was 86 nM and the IC50 (Plasmodium falciparum [17]) was 83 nM.

With `C[C@H]1Cc2c([nH]c3cc(Cl)ccc23)[C@@]2(N1)C(=O)Nc1ccc(Cl)cc12` the clearance [1] was 60.1 mL/min/kg, the IC50 (Plasmodium falciparum [2]) was 4 nM and the solubility [11] was 8 µg/mL (≈ 21.5 µM). For the same compound, the logP [12] was 4.8, the IC50 [13] was greater than 30000 nM and the IC50 (Cytochrome P450 2C9) was 4110 nM. For the same compound, the IC50 (Cytochrome P450 3A4) was “Not Active” and the IC50 (Cytochrome P450 2D6) was “Not Active”.

In the case of `C[C@@H]1Cc2c([nH]c3cc(F)c(F)cc23)[C@]2(N1)C(=O)Nc1ccc(Cl)cc12`, the clearance [1] is reported as 4.14 mL/min/kg, the IC50 (Plasmodium falciparum [2]) is reported as 83 nM and the IC50 (Cytochrome P450 2C9) is reported as greater than 10000 nM. For the same compound, the IC50 (Cytochrome P450 3A4) was “Not Active” and the IC50 (Cytochrome P450 2D6) was “Not Active”.

`C[C@H]1[C@H](OC(=O)CCC(=O)O)O[C@@H]2O[C@@]3(C)CC[C@H]4[C@H](C)CC[C@@H]1[C@@]24OO3` [ARTESUNATE] showed an Activity (Plasmodium berghei [18]) of 95.6%, a Survival (Plasmodium berghei [7]) of 5.8 days and an Activity (Plasmodium berghei [19]) of 98%. For the same compound, the Survival (Plasmodium berghei [8]) was 7 days, the Activity (Plasmodium berghei [20]) was 96% and the Survival (Plasmodium berghei [9]) was 8.1 days. For the same compound, the Activity (Plasmodium berghei [21]) was 99% and the Survival (Plasmodium berghei [10]) was 12.2 days.

`CCN(CC)CCCC(C)Nc1ccnc2cc(Cl)ccc12` (stereo not given) [CHLOROQUINE] gave an Activity (Plasmodium berghei [18]) of 99.5%, a Survival (Plasmodium berghei [7]) of 9 days and an Activity (Plasmodium berghei [19]) of 99.6%. It also gave a Survival (Plasmodium berghei [8]) of 12.5 days, an Activity (Plasmodium berghei [20]) of 99.8% and a Survival (Plasmodium berghei [9]) of 13.6 days. The Activity (Plasmodium berghei [21]) was 99.8% and the Survival (Plasmodium berghei [10]) was 14.3 days.

For `C[C@H]1Cc2c([nH]c3cc(Cl)c(F)cc23)[C@@]2(N1)C(=O)Nc1ccc(Cl)cc12` [CIPARGAMIN], the IC50 (Cytochrome P450 2C9) was 5420 nM, the IC50 (Cytochrome P450 3A4) was “Not Active” and the IC50 (Cytochrome P450 2D6) was “Not Active”.

In the case of `CC1CCc2c([nH]c3ccccc23)C2(N1)C(=O)Nc1ccc(Br)cc12` (stereo not given) [SPIROAZEPINEINDOLE], the IC50 (Plasmodium falciparum [2]) is reported as 90 nM.
